Values after ≈ are worked out from the molar mass of the structure shown. Where only a bound is given, the exact number is not on record here.

What is called MIC is the least concentration at which growth counts as inhibited.

The subject of data set [1] is Mycolicibacterium smegmatis. The data set is described as follows: Antibacterial activity against Mycobacterium smegmatis CIP 73.26 assessed as growth inhibition at 37 degC after 24 hrs by liquid broth dilution method. The class given is functional. The conditions noted are these: CIP 73.26, 24 h. A digest of the protocol: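 Inoculum at 0.5 McFarland (~1.5 × 10⁸ cfu/mL). DMSO stock (1 g/L) serially diluted in the same medium 1:2 to 1:512. Shaken 24 h at 150 rpm, 37 °C. MIC = lowest concentration with no OD600 rise in any replicate versus negative control.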

Another data set concerns Staphylococcus aureus. The data set is described as follows: Antibacterial activity against Staphylococcus aureus subsp aureus CIP 53.154 assessed as growth inhibition at 30 degC after 24 hrs by liquid broth dilution method. Particulars: CIP 53.154, 24 h; call rule not given here. The class given is functional. The procedure, abridged: (§1)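 Strains kept at -80 °C in LB broth with 20% glycerol and grown from 1% (v/v) stock in nutritive broth (yeast extract 1 g/L, meat extract 2 g/L, peptone 5 g/L, NaCl 5 g/L) at 30 °C. Overnight culture adjusted to 0.5 McFarland (~1.5 × 10⁸ cfu/mL). Compound stock 1 g/L in DMSO, serially diluted in broth 1:2 to 1:512, mixed 1:1 with inoculum. Incubation 24 h, 150 rpm, 30 °C. OD600 read; MIC = lowest concentration with no OD increase in all replicates versus negative control.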

The test system of a further data set is Micrococcus luteus. Nature of the data set: Antibacterial activity against Micrococcus luteus CIP 53.45 assessed as growth inhibition at 30 degC after 24 hrs by liquid broth dilution method. The class given is functional. Particulars: CIP 53.45, 24 h. The procedure, abridged: as §1
(In general: Broth dilution looks for growth in wells or tubes with falling amounts of substance.)

A short description of data set [2]: Gamma critical micelle concentration of the compound by wilhelmy method. The format is physicochemical. The procedure, abridged: (§2)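 Wilhelmy plate method at 293 K. Concentrated solution added stepwise from a syringe into ultrapure water, stirred gently 30 s after each addition, then equilibrium surface tension read. Each value is the mean of at least three measurements (SD within ±1.5% of mean). Transducer precision 0.1 mN/m; platinum plate flame-cleaned. Surface tension plotted against molar concentration to give CMC and γCMC.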

The next data set concerns Pseudomonas aeruginosa. Nature of the data set: Antibacterial activity against Pseudomonas aeruginosa CIP A22 assessed as growth inhibition at 30 degC after 24 hrs by liquid broth dilution method. The format is functional. The conditions noted are these: CIP A22, 24 h. A digest of the protocol:
as §1

Data set [3] relates to Geobacillus stearothermophilus. The data set is described as follows: Antibacterial activity against Bacillus stearothermophilus ATTC 12980 assessed as growth inhibition at 30 degC after 24 hrs by liquid broth dilution method. The conditions noted are these: ATTC 12980, 24 h. The format is functional. A digest of the protocol: as §1
For another data set, the system named is Sinorhizobium meliloti. The data set is described as follows: Antibacterial activity against Sinorhizobium meliloti Rm1021 assessed as growth inhibition at 30 degC after 24 hrs by liquid broth dilution method. The format is functional. Particulars: Rm1021, 24 h. The procedure, abridged:
as §1

The next data set has as its system Escherichia coli. The data set is described as follows: Antibacterial activity against Escherichia coli ATCC 10536 assessed as growth inhibition at 30 degC after 24 hrs by liquid broth dilution method. The class given is functional. Particulars: ATCC 10536, 24 h. The procedure, abridged: as §1
A further data set relates to Dickeya chrysanthemi. The data set is described as follows: Antibacterial activity against Erwinia chrysanthemi EC3937 assessed as growth inhibition at 30 degC after 24 hrs by liquid broth dilution method. The class given is functional. The conditions noted are these: EC3937, 24 h. A digest of the protocol: as §1
A short description of data set [4]: Critical micelle concentration of the compound by wilhelmy method. The format is physicochemical. A digest of the protocol: as §2
The next data set has as its system Citrobacter freundii. Nature of the data set: Antibacterial activity against Citrobacter freundii ATCC 6750 assessed as growth inhibition at 30 degC after 24 hrs by liquid broth dilution method. The format is functional. Particulars: ATCC 6750, 24 h. A digest of the protocol:
as §1

A further data set concerns Enterobacter cloacae. The data set is described as follows: Antibacterial activity against Enterobacter cloacae ATCC 13047 assessed as growth inhibition at 30 degC after 24 hrs by liquid broth dilution method. Particulars: ATCC 13047, 24 h. The format is functional. The procedure, abridged:
as §1

As for `CCCCCCCCCCCCOc1ccc(OC[C@H]2O[C@H](O)[C@H](O)[C@@H](O)[C@H]2O)cc1`, the MIC in [1] was 62.5 µg/mL (≈ 142 µM); in the data set with Staphylococcus aureus, 125 µg/mL (≈ 284 µM); in the data set with Micrococcus luteus, 62.5 µg/mL (≈ 142 µM); in the data set on Pseudomonas aeruginosa, 62.5 µg/mL (≈ 142 µM); in data set [3], 62.5 µg/mL (≈ 142 µM); in the data set on Sinorhizobium meliloti, 62.5 µg/mL (≈ 142 µM). In addition, the MIC in the data set on Escherichia coli is 62.5 µg/mL (≈ 142 µM); in the data set on Dickeya chrysanthemi, 62.5 µg/mL (≈ 142 µM); with Citrobacter freundii, 125 µg/mL (≈ 284 µM); in the data set on Enterobacter cloacae, 62.5 µg/mL (≈ 142 µM). This molecule gave a gammaCMC in data set [2] of 54 mN/meter. The CMC in data set [4] came out at 3.1 mmol/L.

As for `CCCCCCCCOCC#CCOC[C@H]1O[C@H](O)[C@H](O)[C@@H](O)[C@H]1O`, the MIC in data set [1] was 62.5 µg/mL (≈ 173 µM); in the data set with Staphylococcus aureus, 125 µg/mL (≈ 347 µM); in the data set with Micrococcus luteus it was 62.5 µg/mL (≈ 173 µM); in the data set on Pseudomonas aeruginosa, 125 µg/mL (≈ 347 µM); in [3] it was 62.5 µg/mL (≈ 173 µM); with Sinorhizobium meliloti it was 62.5 µg/mL (≈ 173 µM). In addition, the MIC in the data set with Escherichia coli came out at 62.5 µg/mL (≈ 173 µM); with Dickeya chrysanthemi it was 62.5 µg/mL (≈ 173 µM); in the data set with Citrobacter freundii, 125 µg/mL (≈ 347 µM); in the data set with Enterobacter cloacae, 62.5 µg/mL (≈ 173 µM). In addition, the gammaCMC in data set [2] is 30 mN/meter. Further, the CMC in data set [4] stood at 0.06 mmol/L.

Regarding `CCCCCCCCCCCCOC[C@H]1O[C@H](O)[C@H](O)[C@@H](O)[C@H]1O`, the MIC (in data set [1]; in the data set on Staphylococcus aureus; with Micrococcus luteus; with Pseudomonas aeruginosa; in [3]; in the data set with Sinorhizobium meliloti) was ≥ 250 µg/mL throughout. Besides, the MIC in the data set with Escherichia coli, in the data set with Dickeya chrysanthemi, in the data set on Citrobacter freundii and in the data set on Enterobacter cloacae was ≥ 250 µg/mL each time. Besides, the gammaCMC entry in data set [2] was “Not Active”. Further, the CMC entry in [4] is reported as “Not Active”.

The record behind these values is ChEMBL document CHEMBL2331520, “Synthesis, surface tension properties and antibacterial activities of amphiphilic D-galactopyranose derivatives” (Eur J Med Chem, 2013).
